The record followed here is ChEMBL document CHEMBL5244228, “Novel linked butanolide dimer compounds increase adiponectin production during adipogenesis in human mesenchymal stem cells through peroxisome proliferator-activated receptor γ modulation” (Eur J Med Chem, 2020).

The structures appear in SMILES notation. The source made the active and inactive calls. The rule behind the calls is not given here.

For assay [1], the target named is T1, Peroxisome proliferator-activated receptor gamma (Homo sapiens) (UniProt P37231).
T1 sequence (whole entry): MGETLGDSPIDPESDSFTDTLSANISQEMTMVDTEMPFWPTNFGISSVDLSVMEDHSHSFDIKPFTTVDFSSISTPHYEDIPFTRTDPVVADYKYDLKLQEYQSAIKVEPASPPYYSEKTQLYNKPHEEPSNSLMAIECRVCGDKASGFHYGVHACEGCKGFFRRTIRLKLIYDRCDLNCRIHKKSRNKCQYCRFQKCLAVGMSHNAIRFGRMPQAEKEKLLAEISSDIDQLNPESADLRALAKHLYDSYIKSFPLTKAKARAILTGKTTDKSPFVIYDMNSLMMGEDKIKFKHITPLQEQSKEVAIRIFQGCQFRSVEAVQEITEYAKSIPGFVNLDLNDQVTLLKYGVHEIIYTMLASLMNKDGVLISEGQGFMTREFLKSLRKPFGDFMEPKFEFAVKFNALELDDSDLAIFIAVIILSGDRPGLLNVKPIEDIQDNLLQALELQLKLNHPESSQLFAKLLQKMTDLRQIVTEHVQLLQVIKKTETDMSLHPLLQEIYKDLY
Kind of assay: Displacement of Fluormone Pan-PPAR Green from GST-tagged human PPAR-gamma ligand binding domain at 10 uM by LanthaScreen TR-FRET competitive binding assay. The method, boiled down: (§1)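 TR-FRET competitive binding run with a LanthaScreen kit, following a previously described protocol; values read on a plate reader.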
For orientation: TR-FRET usually uses a lanthanide donor and a delayed reading to cut background.

Assay [2] concerns the target T2, Peroxisome proliferator-activated receptor alpha (Homo sapiens) (UniProt Q07869).
T2 sequence (whole entry): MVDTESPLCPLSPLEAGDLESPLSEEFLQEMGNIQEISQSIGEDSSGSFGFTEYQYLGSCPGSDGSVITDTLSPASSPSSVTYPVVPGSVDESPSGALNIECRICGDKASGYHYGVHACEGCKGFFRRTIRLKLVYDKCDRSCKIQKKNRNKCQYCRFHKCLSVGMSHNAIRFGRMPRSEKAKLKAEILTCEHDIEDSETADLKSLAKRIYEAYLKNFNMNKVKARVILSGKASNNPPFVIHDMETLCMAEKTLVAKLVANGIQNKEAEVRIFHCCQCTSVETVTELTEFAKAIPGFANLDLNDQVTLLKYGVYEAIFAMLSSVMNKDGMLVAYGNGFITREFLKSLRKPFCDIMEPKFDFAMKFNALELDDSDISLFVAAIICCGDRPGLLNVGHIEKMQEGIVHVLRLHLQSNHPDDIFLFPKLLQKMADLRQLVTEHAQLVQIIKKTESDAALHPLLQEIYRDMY
The assay is described as follows: Displacement of Fluormone Pan-PPAR Green from GST-tagged human PPAR-alpha ligand binding domain at 10 uM by LanthaScreen TR-FRET competitive binding assay. The method, boiled down: as §1

For assay [3], the target named is T3, Peroxisome proliferator-activated receptor delta (Homo sapiens) (UniProt Q03181).
T3 sequence (whole entry): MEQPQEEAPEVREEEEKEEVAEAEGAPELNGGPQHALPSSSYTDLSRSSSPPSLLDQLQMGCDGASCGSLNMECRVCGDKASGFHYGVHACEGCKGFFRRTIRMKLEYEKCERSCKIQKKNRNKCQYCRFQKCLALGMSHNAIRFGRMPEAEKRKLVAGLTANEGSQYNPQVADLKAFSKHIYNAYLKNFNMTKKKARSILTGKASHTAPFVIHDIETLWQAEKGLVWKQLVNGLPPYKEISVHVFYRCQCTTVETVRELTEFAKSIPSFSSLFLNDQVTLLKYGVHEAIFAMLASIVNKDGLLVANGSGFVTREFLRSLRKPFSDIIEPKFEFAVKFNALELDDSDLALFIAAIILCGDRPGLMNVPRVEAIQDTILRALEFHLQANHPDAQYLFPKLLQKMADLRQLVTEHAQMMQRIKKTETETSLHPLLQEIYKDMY
The assay is described as follows: Displacement of Fluormone Pan-PPAR Green from GST-tagged human PPAR-delta ligand binding domain at 10 uM by LanthaScreen TR-FRET competitive binding assay. The method, boiled down:
as §1

Assay [4] has as its target T4, Peroxisome proliferator-activated receptor gamma (Homo sapiens, UniProt P37231).
T4 sequence (P37231 whole entry): T1 sequence (whole entry)
Kind of assay: Agonist activity at PPAR-gamma in human BMMSC cells assessed as induction of adiponectin production in presence of IDX adipogenic induction medium and measured on day 5 by ELISA. It is filed as cell-based. In general terms: An ELISA detects its analyte on a solid surface through an enzyme-linked reagent.

Assay [5] concerns the target T4, Peroxisome proliferator-activated receptor gamma. Kind of assay: Displacement of [3H]rosiglitazone from human PPAR-gamma incubated for 1 day by radioligand binding assay.
Assay [6] addresses T1, Peroxisome proliferator-activated receptor gamma (Homo sapiens). The assay is described as follows: Displacement of [3H]rosiglitazone from human PPAR-gamma at 30 uM incubated for 1 day by radioligand binding assay. The following applies: filed as agonist. (Loss of bound radioactivity is the signal in a displacement assay; it reports binding, not function.)
For assay [7] the target is unchanged. The assay is described as follows: Partial agonist activity at PPAR-gamma in human BMMSC cells assessed as inhibition of pioglitazone-induced adiponectin production at 1 to 10 uM in presence of IDX adipogenic induction medium and pioglitazone and measured on day 5 by ELISA. It is filed as cell-based. As to conditions: filed as partial agonist, dose 1-10 µM, time 5.0 day. The method, boiled down: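 Human bone marrow MSCs grown in DMEM (1 g/L glucose), 10% FBS, 1% pen-strep. Adipogenesis induced in DMEM (4.5 g/L glucose), 10% FBS, insulin, dexamethasone, IBMX, with compounds co-added alongside pioglitazone. Supernatants collected on day 5; adiponectin quantified by ELISA. Mean ± SD, n = 3.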

With `CCCCCCCC/C=C1/C(=O)O[C@@H](C)[C@H]1O`, the result in assay [1] (filed as agonist) was Active. The outcome in assay [2] and in assay [3] was inactive.
Turning to `CCCCCCCCCCC/C=C1/C(=O)O[C@@H](C)[C@H]1O`, the result in assay [1] (filed as agonist) was Active. The outcome in assay [2] and in assay [3] was inactive.
Turning to `CCCCCCCCCC/C=C1/C(=O)O[C@@H](C)[C@H]1O`, in assay [1] (filed as agonist), the outcome was Active. The result in assay [2] and in assay [3] was inactive.
Consider `CCCCCCCCCCCCC/C=C1/C(=O)O[C@@H](C)[C@@H]1O`, for which, in assay [1] (filed as agonist), the outcome was Active. The EC50 – broadly, the concentration giving half of the maximal effect – in assay [4] was more than 30 µM. Also, the Ki (as a rule, a dissociation constant, usually derived from enzyme kinetics or from competition with a known ligand) in assay [5] came to 1.9 µM. The outcome in assay [2] and in assay [3] was inactive.
On to `CCCCCCCCC/C=C1/C(=O)O[C@@H](C)[C@H]1O`, for which the outcome in assay [1] (filed as agonist) was Active. In addition, the outcome in assay [2] and in assay [3] was inactive.
Consider `CCCCC/C=C1/C(=O)O[C@@H](C)[C@H]1O`, for which the result in assay [1] (filed as agonist) was Active. The result in assay [2] and in assay [3] was inactive.
Turning to `CCC/C=C1/C(=O)O[C@@H](C)[C@H]1O`, the result in assay [1] (filed as agonist) was Active. Besides, in assay [4], the EC50 turned out to be 25.3 µM. For the same compound, the Ki in assay [5] was more than 30 µM. In assay [6], this compound displayed an Activity of 48.5%. The result in assay [2] and in assay [3] was inactive.
`CCCCCCCCCCCC/C=C1/C(=O)O[C@@H](C)[C@H]1O`: the outcome in assay [1] (filed as agonist) was Active. The outcome in assay [2] and in assay [3] was inactive.
As for `CCCCCCC/C=C1/C(=O)O[C@@H](C)[C@H]1O`, in assay [1] (filed as agonist), the result was Active. For the same compound, the outcome in assay [2] and in assay [3] was inactive.
Take `CCCCC/C=C1/C(=O)O[C@@H](C)[C@@H]1O`: the result in assay [1] (filed as agonist) was Active. In addition, the outcome in assay [2] and in assay [3] was inactive.
Take `CCCC=C1C(=O)O[C@@H](C)[C@@H]1O`: the outcome in assay [1] (filed as agonist) was Active. Moreover, the EC50 in assay [4] was 19 µM. In assay [5], this compound came in with a Ki of 22 µM. In addition, the outcome in assay [2] and in assay [3] was inactive.
Turning to `CCCCCCCCCCCCC/C=C1/C(=O)O[C@@H](C)[C@H]1O`, in assay [1] (filed as partial agonist), the result was Active. Also, the EC50 in assay [4] was more than 30 µM. Besides, in assay [5], the affinity, expressed as Ki, was 9.2 µM. Further, in assay [7], the Activity entry is “Dose-Dependent Effect”. The result in assay [2] and in assay [3] was inactive.
